Tested on: HEK-293T
Experiment: Multiplex assay against HEK293T
Format: toxicity, cell-based
Conditions: human
Procedure, shortened: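 Tubulin, mitochondrial-mass and membrane-permeability phenotypes are per cents of healthy-nucleus cells. Cells were gated by CellPathfinder machine learning into Hoechst high-intensity objects or normal cells, normal cells into healthy, pyknosed or fragmented nuclei, and pyknosed cells into mitotic or apoptotic. Before that, live cells stained at seeding with Hoechst33342, BioTracker Green Microtubule Cytoskeleton Dye, MitoTracker Red and Annexin V Alexa Fluor 680 were imaged on a CQ1 microscope at 37°C and 5% CO2 after compound addition.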

[1] = 12 h, 1 µM, compound concentration 1 uM, replicate 1
[2] = 12 h, 1 µM, compound concentration 1 uM, replicate 2
[3] = 12 h, 10 µM, compound concentration 10 uM, replicate 1
[4] = 12 h, 10 µM, compound concentration 10 uM, replicate 2
[5] = 24 h, 1 µM, compound concentration 1 uM, replicate 1
[6] = 24 h, 1 µM, compound concentration 1 uM, replicate 2
[7] = 24 h, 10 µM, compound concentration 10 uM, replicate 1
[8] = 24 h, 10 µM, compound concentration 10 uM, replicate 2
[9] = 48 h, 1 µM, compound concentration 1 uM, replicate 1
[10] = 48 h, 1 µM, compound concentration 1 uM, replicate 2
[11] = 48 h, 10 µM, compound concentration 10 uM, replicate 1
[12] = 48 h, 10 µM, compound concentration 10 uM, replicate 2

COc1cc(Nc2ncc3c(n2)-c2ccc(Cl)cc2C(c2c(F)cccc2OC)=NC3)ccc1C(=O)O [ALISERTIB]
Population Apoptotic (%) [1]: 38%
Population Fragmented Nuclei (%) [1]: 3%
Population Healthy Nuclei (%) [1]: 88%
Population Hoechst High Intensity Objects (%) [1]: 5%
Population Membrane Permeable-Phenotype (%) [1]: 0%
Population Mitochondria Different-Phenotype (%) [1]: 44%
Population Mitotic Cells (%) [1]: 61%
Population Normal (%) [1]: 94%
Population Pyknosed Nuclei (%) [1]: 7%
Population Tubulin-Different-Phenotype (%) [1]: 46%
Population Apoptotic (%) [2]: 61%
Population Fragmented Nuclei (%) [2]: 7%
Population Healthy Nuclei (%) [2]: 85%
Population Hoechst High Intensity Objects (%) [2]: 7%
Population Mitochondria Different-Phenotype (%) [2]: 69%
Population Mitotic Cells (%) [2]: 38%
Population Normal (%) [2]: 93%
Population Tubulin-Different-Phenotype (%) [2]: 49%
Population Apoptotic (%) [3]: 61%
Population Fragmented Nuclei (%) [3]: 8%
Population Healthy Nuclei (%) [3]: 74%
Population Hoechst High Intensity Objects (%) [3]: 9%
Population Membrane Permeable-Phenotype (%) [3]: 0%
Population Mitochondria Different-Phenotype (%) [3]: 80%
Population Mitotic Cells (%) [3]: 38%
Population Normal (%) [3]: 90%
Population Pyknosed Nuclei (%) [3]: 16%
Population Tubulin-Different-Phenotype (%) [3]: 68%
Population Apoptotic (%) [4]: 88%
Population Fragmented Nuclei (%) [4]: 9%
Population Healthy Nuclei (%) [4]: 72%
Population Hoechst High Intensity Objects (%) [4]: 15%
Population Mitochondria Different-Phenotype (%) [4]: 82%
Population Mitotic Cells (%) [4]: 11%
Population Normal (%) [4]: 84%
Population Pyknosed Nuclei (%) [4]: 17%
Population Tubulin-Different-Phenotype (%) [4]: 54%
Population Apoptotic (%) [5]: 50%
Population Fragmented Nuclei (%) [5]: 10%
Population Healthy Nuclei (%) [5]: 82%
Population Hoechst High Intensity Objects (%) [5]: 3%
Population Membrane Permeable-Phenotype (%) [5]: 0%
Population Mitochondria Different-Phenotype (%) [5]: 25%
Population Mitotic Cells (%) [5]: 50%
Population Normal (%) [5]: 96%
Population Pyknosed Nuclei (%) [5]: 7%
Population Tubulin-Different-Phenotype (%) [5]: 31%
Population Apoptotic (%) [6]: 47%
Population Fragmented Nuclei (%) [6]: 9%
Population Healthy Nuclei (%) [6]: 81%
Population Hoechst High Intensity Objects (%) [6]: 9%
Population Mitochondria Different-Phenotype (%) [6]: 47%
Population Mitotic Cells (%) [6]: 52%
Population Normal (%) [6]: 90%
Population Pyknosed Nuclei (%) [6]: 9%
Population Tubulin-Different-Phenotype (%) [6]: 30%
Population Apoptotic (%) [7]: 54%
Population Fragmented Nuclei (%) [7]: 8%
Population Healthy Nuclei (%) [7]: 74%
Population Hoechst High Intensity Objects (%) [7]: 6%
Population Membrane Permeable-Phenotype (%) [7]: 0%
Population Mitochondria Different-Phenotype (%) [7]: 75%
Population Mitotic Cells (%) [7]: 45%
Population Normal (%) [7]: 93%
Population Pyknosed Nuclei (%) [7]: 16%
Population Tubulin-Different-Phenotype (%) [7]: 64%
Population Apoptotic (%) [8]: 56%
Population Fragmented Nuclei (%) [8]: 12%
Population Healthy Nuclei (%) [8]: 55%
Population Hoechst High Intensity Objects (%) [8]: 34%
Population Membrane Permeable-Phenotype (%) [8]: 1%
Population Mitochondria Different-Phenotype (%) [8]: 86%
Population Mitotic Cells (%) [8]: 43%
Population Normal (%) [8]: 65%
Population Pyknosed Nuclei (%) [8]: 31%
Population Tubulin-Different-Phenotype (%) [8]: 50%
Population Apoptotic (%) [9]: 31%
Population Fragmented Nuclei (%) [9]: 14%
Population Healthy Nuclei (%) [9]: 79%
Population Hoechst High Intensity Objects (%) [9]: 3%
Population Membrane Permeable-Phenotype (%) [9]: 0%
Population Mitochondria Different-Phenotype (%) [9]: 14%
Population Mitotic Cells (%) [9]: 68%
Population Normal (%) [9]: 96%
Population Pyknosed Nuclei (%) [9]: 5%
Population Tubulin-Different-Phenotype (%) [9]: 17%
Population Apoptotic (%) [10]: 57%
Population Fragmented Nuclei (%) [10]: 16%
Population Healthy Nuclei (%) [10]: 77%
Population Hoechst High Intensity Objects (%) [10]: 15%
Population Mitochondria Different-Phenotype (%) [10]: 27%
Population Mitotic Cells (%) [10]: 42%
Population Normal (%) [10]: 84%
Population Tubulin-Different-Phenotype (%) [10]: 24%
Population Apoptotic (%) [11]: 48%
Population Fragmented Nuclei (%) [11]: 13%
Population Healthy Nuclei (%) [11]: 78%
Population Hoechst High Intensity Objects (%) [11]: 5%
Population Membrane Permeable-Phenotype (%) [11]: 0%
Population Mitochondria Different-Phenotype (%) [11]: 57%
Population Mitotic Cells (%) [11]: 52%
Population Normal (%) [11]: 94%
Population Pyknosed Nuclei (%) [11]: 7%
Population Tubulin-Different-Phenotype (%) [11]: 42%
Population Apoptotic (%) [12]: 82%
Population Fragmented Nuclei (%) [12]: 19%
Population Healthy Nuclei (%) [12]: 61%
Population Hoechst High Intensity Objects (%) [12]: 32%
Population Membrane Permeable-Phenotype (%) [12]: 4%
Population Mitochondria Different-Phenotype (%) [12]: 73%
Population Mitotic Cells (%) [12]: 17%
Population Normal (%) [12]: 67%
Population Pyknosed Nuclei (%) [12]: 19%
Population Tubulin-Different-Phenotype (%) [12]: 38%

— ChEMBL document CHEMBL5058577, “EUbOPEN Chemogenomics Library 2 (Multiplex)” (2022)
